# High-throughput results (PubChem BioAssay)
# KCC2 mod = KCC2 cotransporter modulators, thallium flux, primary screen, cell-based, HEK293 KCC2, FluoZin-2 fluorescence, MLSMR | Solute carrier family 12 member 5 (Homo sapiens), Q9H2X9 | KCC2 cells, thallium flux FluoZin-2 fluorescence | B-score of Tl+ flux slope (higher = more flux/activation; lower = inhibition) at 10 µM | actives 2.2% (n = 190,000);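 active = thallium flux slope and its plate-corrected score both differing from the plate sample mean at a set confidence after two filtering rounds, in either direction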;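 note: slope of fluorescence scaled to starting intensity during 10 to 20 s after thallium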
# hERG protect = hERG rescue from dofetilide block, primary screen, cell-based, CHO-hERG, FluxOR thallium flux, dofetilide IC70; Voltage-gated inwardly rectifying potassium channel KCNH2 (Homo sapiens), Q12809; dofetilide IC70 present; activation (rescue from dofetilide block), less the hit threshold, % at 10 µM; actives 0.51% (n = 310,000);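 active = activation above the mean of controls blocked by dofetilide plus 5 SD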;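 note: thallium influx through hERG after potassium depolarization seen as dye fluorescence rise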
# SUMO Mot1 rescue = yeast Mot1-301 growth rescue at high temperature, primary screen, SUMOylation pathway inhibitor project, S. cerevisiae, ATP luminescence, 38.5C; S. cerevisiae Mot1-301 growth rescue; percent above DMSO median, 100 means doubled; growth rescue, % at 18.8 µM; actives 1% (n = 320,000); AID 2716, 2010;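 active = every valid replicate shows activation above 250% relative to neutral control wells; inactive = the rest, any valid replicate at or below 250%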;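 note: OY570 slx delta 5 strain wells were the positive control but not used for scaling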
# AI-2 QS modul = Vibrio harveyi AI-2 quorum sensing modulators, primary screen, JMH597 strain, luminescence/OD600 ratio. Vibrio harveyi JMH597 AI-2 luminescence/OD600 ratio, 9 h; stronger effect = lower value; strain lacks LuxN and CqsS sensors; 0 = neutral-control median. activity change, % at 7.5 µM. actives 0.4% (n = 300,000). AID 2094, 2009; in the data active = activity change below about -75%, passing the limit was not always enough; inconclusive = no clear call, values can overlap the other calls;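 note: luminescence divided by OD600 gain over 9 h not by final OD600 alone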
# KCNQ1 act = potentiators or activators of KCNQ1 channel, primary screen, cell-based, thallium flux, high-throughput; Potassium voltage-gated channel subfamily KQT member 1 (Homo sapiens), P51787; B-score at 10 µM; actives 0.35% (n = 310,000); AID 2648, 2010; CHO-K1 KCNQ1, thallium flux FluxOR fluorescence; stronger effect = higher value;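 active = fluorescence ratio B-score, a plate-corrected score, at least three library SD, with initial intensity B-score within 5 SD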
# Target sequence (P51787 whole entry, looked up): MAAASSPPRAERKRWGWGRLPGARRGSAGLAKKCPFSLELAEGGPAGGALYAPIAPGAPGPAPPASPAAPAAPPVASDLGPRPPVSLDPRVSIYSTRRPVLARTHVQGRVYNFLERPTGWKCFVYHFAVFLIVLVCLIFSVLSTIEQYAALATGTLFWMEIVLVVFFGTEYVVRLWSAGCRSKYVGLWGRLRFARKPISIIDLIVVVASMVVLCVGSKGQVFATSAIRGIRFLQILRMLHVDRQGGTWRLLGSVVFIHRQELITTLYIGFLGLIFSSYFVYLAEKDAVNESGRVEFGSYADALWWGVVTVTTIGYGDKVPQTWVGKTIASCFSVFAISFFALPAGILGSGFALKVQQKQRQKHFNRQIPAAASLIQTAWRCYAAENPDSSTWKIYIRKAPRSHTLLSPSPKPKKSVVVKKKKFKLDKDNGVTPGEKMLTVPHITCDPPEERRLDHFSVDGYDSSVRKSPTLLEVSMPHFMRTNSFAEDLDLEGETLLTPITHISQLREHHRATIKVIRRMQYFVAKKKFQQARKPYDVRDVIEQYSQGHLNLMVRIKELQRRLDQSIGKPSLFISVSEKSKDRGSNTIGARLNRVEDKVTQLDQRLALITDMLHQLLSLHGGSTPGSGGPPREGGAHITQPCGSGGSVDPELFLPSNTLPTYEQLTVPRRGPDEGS
#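 System: CHO-K1 cells stably expressing KCNQ1 / Medium: assay buffer for compound exposure, DMSO matched across wells / Reagent: thallium- and potassium-containing depolarizing buffer / Compound: one concentration, matched DMSO / Incubation: 20 min compound pretreatment at room temperature / Measured by: kinetic FluxOR fluorescence, 10 s baseline plus 110 s post-stimulus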
# KCNQ1 inh = inhibitors of human KCNQ1 channel, primary screen, cell-based, thallium flux, high-throughput. Potassium voltage-gated channel subfamily KQT member 1 (Homo sapiens), P51787. CHO-K1 KCNQ1, FluxOR thallium flux fluorescence; stronger effect = higher value. B-score at 10 µM. actives 1.3% (n = 310,000). AID 2642, 2010;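 active = compounds whose thallium flux B-score, printed positive for inhibition, exceeds three library SD while starting fluorescence stays within three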;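 note: channel opened by potassium depolarization with thallium stimulus after 20 min compound exposure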
# KCC2 sec1 = KCC2 modulators in sodium-free buffer, confirmation, cell-based, HEK293 KCC2, thallium flux, secondary assay; shares compounds with KCC2 mod; FluoZin2 fluorescence; stronger effect = higher value; normalised thallium flux (F/F0 slope) at 10 µM; actives 15% (n = 3,700);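 active = thallium flux slope above the same plate's solvent-only control mean plus 3 SD; inconclusive = the two replicate wells disagree; inactive = no significant difference from solvent-only control wells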
# KCC2 bumet counter = thallium flux persisting under bumetanide in KCC2 cells, confirmation, counter-screen for KCC2 modulator project, cell-based, HEK293 KCC2, FluoZin2, secondary assay 3; shares compounds with KCC2 mod; HEK293-KCC2 + bumetanide/ouabain; stronger effect = higher value; normalized thallium flux at 10 µM; actives 49% (n = 3,700); AID 1714, 2009;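 active = thallium entry rate above the same plate's blocked-transporter control wells by more than 3 SD; inconclusive = the two repeat wells disagree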;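 note: raw slope of fluorescence over initial fluorescence between 10 and 20 s after thallium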
# KCC2 sec2 = KCC2 modulators without ouabain present, confirmation, cell-based, HEK293 KCC2, thallium flux, FluoZin2, secondary assay 2; shares compounds with KCC2 mod; thallium flux FluoZin2 fluorescence; actives lie on both sides; F/F0 rise rate, 10–20 s post-thallium; AID 1715, 2009; normalized thallium flux at 10 µM; actives 23% (n = 3,700);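 active = thallium flux slope more than 3 SD above or below the plate's solvent-only control mean, mostly below; inconclusive = the two repeat wells disagreed; inactive = no significant shift from solvent-only controls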;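 note: raw slope with 0.1% DMSO as baseline and bumetanide as block control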
# HEK counter1 = thallium flux modulation in parental HEK cells, confirmation, counter-screen for KCC2 modulator project, cell-based, counterscreen 1 | HEK293 parental cells, thallium flux FluoZin2, ouabain; baseline-ratio fluorescence slope, 10–20 s after thallium | shares compounds with KCC2 mod | actives 46% (n = 3,700) | thallium flux rate (normalised fluorescence) at 10 µM | AID 1716, 2009;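 active = thallium flux rate significantly above the same plate's solvent-only control wells, beyond their mean plus 3 SD; inconclusive = the two replicate wells gave conflicting results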
# KCC2 retest ouab = KCC2 inhibitors and activators, ouabain retest, confirmation, HEK-KCC2 cells | shares compounds with KCC2 mod | HEK293-KCC2, thallium flux FluoZin2 fluorescence; bidirectional: low = inhibitor, high = activator | raw Tl+ flux slope (below DMSO = inhibition, above = activation) at 10 µM | actives 48% (n = 3,700);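 active = thallium flux slope beyond 3 SD from same-plate DMSO control mean in most replicates, usually higher, sometimes lower; inconclusive = repeat tests gave conflicting results; inactive = no significant difference from controls in most replicates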;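 note: slope of initial-normalized fluorescence between seconds 10 and 20 after thallium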
# HEK293 Tl flux2 = native HEK Tl+ uptake effects, second counter-screen – HEK cells, counterscreen 2, counter-screen for KCC2 modulator project, confirmation. actives 33% (n = 3,700). thallium flux slope at 10 µM. shares compounds with KCC2 mod. HEK293 parental, thallium flux FluoZin-2 fluorescence slope;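 active = thallium flux slope above the same plate's solvent-control mean plus 3 SD in both duplicate wells; inconclusive = duplicate wells that disagreed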;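 note: run without ouabain in cells lacking the KCC2 cotransporter; slope of fluorescence scaled to its starting value between 10 and 20 s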
# * marks the source's active call; other numbers are inactive results; i = inactive; ? = inconclusive; / = not tested or not shown. Compounds with a hit are over-represented: about 4.2% of the library has one in this group of screens.
SMILES,KCC2 mod,hERG protect,SUMO Mot1 rescue,AI-2 QS modul,KCNQ1 act,KCNQ1 inh,KCC2 sec1,KCC2 bumet counter,KCC2 sec2,HEK counter1,KCC2 retest ouab,HEK293 Tl flux2
COc1cc(/C=N/N(C)c2ccccc2)ccc1O,-4.1*,-13,16,0,i,i,0.006,0.0047,0.025*,0.0069,?,0.01
Cc1[nH]c2ccccc2c1SCC(=O)N1CCN(c2ccccc2)CC1,-3.9*,-10,-2,17,i,i,0.0076,0.0043,0.022*,0.0071,0.015*,0.0095
COc1ccc(C(=O)c2cn[nH]c2-c2cc(Cl)ccc2O)cc1,-5.1*,-10,-1,39,i,i,0.0099,0.006,0.033,0.0072,0.022,0.011
O=c1c2ccc(Cl)cc2[nH]c(=S)n1Cc1cccnc1,3.6*,-8,498,19,i,i,0.013*,0.03*,0.035,0.015*,0.028,0.011*
OCCCn1c(-c2ccccc2)n[nH]c1=S,0.97,-4,1,14,i,i,/,/,/,/,/,/
Cc1ccccc1-n1c(C)nnc1SCC(=O)N1CCc2ccccc2C1,-0.094,-6,-14,8,i,i,/,/,/,/,/,/
O=C(CCNC(=O)c1ccccc1)Nc1ccc(Cl)c(S(=O)(=O)N2CCCCC2)c1,/,/,-6,/,/,/,/,/,/,/,/,/
Cc1ccc(NS(=O)(=O)c2c(C)[nH]c(C)c2C(=O)N2CCCCC2)cc1F,/,-6,-5,5,i,i,/,/,/,/,/,/
Cc1ccc(-n2c(COc3cccc(C)c3)n[nH]c2=S)cc1,5.6*,2,-13,15,i,i,0.0076,0.064*,0.034,0.016*,0.036*,0.021*
CC(=O)Oc1ccc(C(=O)Nc2nnc(C)s2)cc1,2.4*,-3,-14,22,i,i,0.0086,0.0066,0.03,0.0066,0.019,?
CCc1cc2c(SCc3nc4sc(C(C)=O)c(C)c4c(=O)[nH]3)ncnc2s1,43*,-1,-1,39,i,i,?,0.056*,0.052*,0.043*,0.053*,0.04*
O=C(NC(=S)NCc1ccc(F)cc1)c1ccccc1,48*,-14,-12,-5,i,i,0.027*,0.053*,0.039*,0.021*,0.029*,0.023*
CNC(=S)N/N=C(\C)c1ccc(Cl)c(Cl)c1,6.6*,0,196,-6,i,i,0.0054,0.032*,0.038,0.018*,0.032*,0.018*
CC(=O)Nc1ccc(S(=O)(=O)N(C)CC(=O)OCC(=O)N2CCc3ccccc32)cc1,-3.8*,-8,-7,3,i,i,0.0067,0.0065,0.029,?,0.02*,?
Cc1cccc(OCc2n[nH]c(=S)n2-c2ccccc2)c1,0.088,-9,-3,17,i,i,/,/,/,/,/,/
O/N=C\c1cccn1-c1ccc(Br)cc1,/,-13,-17,-9,i,i,0.0083,0.006,0.03,0.0059,0.019,0.0097
O=c1c2ccccc2[nH]c(=S)n1Cc1ccc2c(c1)OCO2,10*,-9,7,6,i,i,?,0.012*,0.031,0.0098*,0.019,0.013*
OCC1(Cc2ccccc2F)CCCN(Cc2c(F)ccc(F)c2F)C1 (configuration not stated),/,-8,1,14,i,i,/,/,/,/,/,/
O=C(N1CCCC1)C(F)(F)Oc1ccc(F)cc1,0.24,-15,-1,5,i,i,/,/,/,/,/,/
CCn1c(-c2sc(-c3ccccc3)nc2C)n[nH]c1=S,3.9*,-5,5,20,i,i,0.0062,0.013*,0.035,0.014*,?,0.017*
O=c1c2ccccc2[nH]c(=S)n1CCN1CCCCC1,/,-4,2,20,i,i,/,/,/,/,/,/
O=C(N/N=C/c1ccc(O)cc1)c1cccc(N/N=C/c2ccc(O)cc2)c1,/,-10,0,14,i,i,/,/,/,/,/,/
O=C(/C=C\Nc1ccc(Br)cc1)c1cccnc1,-0.67,-9,/,-47,i,i,/,/,/,/,/,/
Cc1ccc(C(=O)O)cc1NC(=O)CSc1ncnc2sc3c(c12)CCC3,10*,-12,-1,23,i,i,0.0069,0.016*,0.036,0.017*,0.025*,0.018*
